Results reported in PMC7217734 (Journal of biomolecular structure & dynamics, 2019).
Residues, ends and D or L forms follow the SMILES beside them.

Legend:
[1] = target: T1, peptide 91a (coil 1A of vimentin) (Homo sapiens, UniProt P08670, A91E/F96L/I92R/N93L/Q126R/Q127R/T94A/V121L); assay: Isothermal titration calorimetry; format: binding; conditions: NANO ITC; 374a 0.540mM in syringe, 91a 0.095mM in cell
T1 sequence (P08670 with tags, fused parts or gaps V121L/Q126R/Q127R limits assumed): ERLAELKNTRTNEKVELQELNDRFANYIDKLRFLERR
Procedure, shortened: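 The peptides were dissolved in 10 mM Tris pH 8.0. In a low-volume nano calorimeter, the syringe peptide was titrated into the cell peptide in 20 injections of 2.5 µl. Raw heat rate was recorded in µJ/s, and each injection peak was integrated to µJ. The isotherm gave the dissociation constant and stoichiometry n.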

[2] = Dynamic light scattering; format: physicochemical; conditions: 25°C, 1 mg/ml; 50mM NaCl, 10mM Tris-HCl (pH 7.5); individual peptide

With CC[C@H](C)[C@H](NC(=O)[C@H](CCC(=O)O)NC(=O)[C@@H](NC(=O)[C@H](CC(=O)O)NC(=O)[C@H](CC(C)C)NC(=O)[C@H](C)NC(=O)[C@H](CCSC)NC(=O)[C@H](CCCCN)NC(=O)[C@@H](NC(=O)[C@H](CC(N)=O)NC(=O)[C@H](CC(C)C)NC(=O)[C@H](CC(C)C)NC(=O)[C@H](CC(=O)O)NC(=O)[C@H](CCC(N)=O)NC(=O)[C@H](Cc1ccc(O)cc1)NC(=O)[C@H](CCC(=O)O)NC(=O)[C@H](CCCNC(=N)N)NC(=O)[C@H](CCC(=O)O)NC(=O)[C@H](CC(C)C)NC(=O)[C@H](CCCNC(=N)N)NC(=O)[C@H](C)NC(=O)[C@H](CC(C)C)NC(=O)[C@H](CCC(=O)O)NC(=O)[C@@H](N)CCC(=O)O)C(C)C)[C@@H](C)CC)C(=O)N[C@@H](C)C(=O)N[C@H](C(=O)N[C@@H](Cc1ccc(O)cc1)C(=O)N[C@@H](CCCNC(=N)N)C(=O)N[C@@H](CCCCN)C(=O)N[C@@H](CC(C)C)C(=O)N[C@@H](CC(C)C)C(=O)N[C@@H](CCC(=O)O)C(=O)N[C@@H](C)C(=O)N[C@@H](CC(C)C)C(=O)N[C@@H](CCC(=O)O)C(=O)N[C@@H](CO)C(=O)N[C@@H](CCCNC(=N)N)C(=O)O)[C@@H](C)O [peptide 374a] (H-EELARLEREYQDLLNVKMALDIEIATYRKLLEALESR-OH; N-terminus and C-terminus assumed) the stoichiometric ratio n [1] was about 1, the “thermodynamic character of interaction, in words” value [1] was “enthalpy-driven interaction” and the “aggregation by DLS, in words” value [2] was “aggregation is occurring”.
